Results collected from several papers.
Each line is one published result; the experiments were not run side by side.
Target: Serine/threonine-protein kinase 38-like (STK38L, Homo sapiens, UniProt Q9Y2H1)

| Compound | assay | system | setting | quantity | result |
| --- | --- | --- | --- | --- | --- |
| Cn1c2c(c3ccc(Cl)c(Cl)c31)C(C#N)C1(CCOCC1)NC2=O (centres unmarked) | thermal stability, DSF | – | 10 µM | ΔTm | -0.2 °C |
| CC/C(=N\NC(=O)NCc1cccc(O)c1)c1ccc(O)c(C)c1O | enzyme activity, inhibitor | – | 0.1 µM | inhibition | 19.5% |
| CS(=O)(=O)c1cc(C2(NC(=O)c3cncc4c3cnn4-c3ccc(F)cc3)CC2)ccn1 | cell-free assay, competition with immobilised ligand | – | 1 µM | remaining binding | 34% |
| Cn1c2c(c3ccc(Cl)c(Cl)c31)C(C#N)C1(CCN(C(=O)OC(C)(C)C)CC1)NC2=O (racemic) | thermal stability, DSF | – | 10 µM | ΔTm | -0.1 °C |
| CCN1CCN(Cc2ccc(NC(=O)c3ccc(C)c(Oc4ccnc5[nH]ccc45)c3)cc2C(F)(F)F)CC1 | target engagement in cells, inhibitor, chemoproteomics | Huh-7 | 1 µM | inhibition | -11.8% |
| N#CC1c2c([nH]c3c(Cl)c(Cl)ccc23)C(=O)NC12CCCCC2 (racemic) | thermal stability, DSF | – | 10 µM | ΔTm | 0.2 °C |
| O=C(Nc1cnn(-c2csc(C(=O)NC3COC3)c2)c1)Nc1c(F)cccc1Cl | enzyme activity, inhibitor | – | 5 µM | remaining activity | 94.8% |
| CN(C)c1ncc(F)c(-c2cnn3ncccc23)n1 | binding | – | 1 µM | remaining binding | 100% |
| O=C(O)[C@@H]1[C@@H](Cn2nnc3ccccc3c2=O)CC[C@H]1C(=O)c1ccc(OCCC2CCOCC2)cc1 | binding, competition with immobilised ligand | – | 1 µM | remaining binding | 100% |
| Nc1ncnc2occ(-c3ccc(NC(=O)Nc4cc(C(F)(F)F)ccc4F)cc3)c12 | cell-free assay | – | 20 µM | remaining signal | 17% |
| Cn1c2c(c3ccccc31)C(C#N)C(C)(C)NC2=O (centres unmarked) | thermal stability, DSF | – | 10 µM | ΔTm | 0 °C |
| Cc1c(C(=O)O)cc(-c2ccc(C3CCNCC3)cc2)c2ccc(-c3ccc(C(F)(F)F)cc3)cc12 | binding, competition with immobilised ligand | – | 1 µM | remaining binding | 100% |
| Cn1c2c(c3ccc(Cl)c(Cl)c31)C(C#N)C(C)(C)NC2=O (centres unmarked) | thermal stability, DSF | – | 10 µM | ΔTm | -0.1 °C |
| CN(C)C(=O)Cn1cc(-c2nc([C@@](C)(c3ccc(-c4cnc(N)nc4)cc3)C3CC3)no2)cn1 | binding, competition with immobilised ligand | – | 1 µM | remaining binding | 91% |
| Cn1c2c(c3ccc(Cl)c(Cl)c31)C(C#N)C1(CCNCC1)NC2=O (racemic) | thermal stability, DSF | – | 10 µM | ΔTm | -0.2 °C |
| CC(C)(O)[C@H]1CC[C@H](Nc2ccc3ncc(-c4cccc(C(F)(F)F)c4)n3n2)CC1 | enzyme activity, inhibitor | – | 1 µM | remaining activity | 91.9% |
| COCCOc1nc(-c2ccc(Cl)nc2)nc2c1CN(C(=O)c1ncn3ccccc13)CC2 | cell-free assay, competition with immobilised ligand | – | 0.1 µM | remaining binding | 100% |
| CCN1CCN(Cc2ccc(NC(=O)c3ccc(C)c(/C=C/c4cnc5[nH]ccc5c4OC)c3)cc2C(F)(F)F)CC1 | target engagement in cells, inhibitor, chemoproteomics | A-375 | 50 nM | inhibition | -0.856% |
| CN(C)c1ncnc(-c2ccc3nc(Nc4cc(CN5CCN(C(=O)CC(F)(F)F)CC5)ccn4)[nH]c3c2)c1Cl | cell-free assay, competition with immobilised ligand | – | 1 µM | remaining binding | 74% |
| COc1cc(-c2cc(-c3ccc(N4CCNCC4)cc3)cnc2C)cc(OC)c1OC | enzyme activity, inhibitor | – | 0.1 µM | inhibition | 0% |
